Source: ChEMBL document CHEMBL1240376, “Characterization of small ColE-like plasmids mediating widespread dissemination of the qnrB19 gene in commensal enterobacteria” (2010)
≈ marks a conversion by molar mass, not a printed value.

Assays:
Type in all cases: functional
Escherichia coli [1] = assay: Antibacterial activity against ampicillin tetracyclin streptomycin kanamycin-resistant Escherichia coli isolate V32-1 carrying qnrB19 gene
Summary of the method: (§1)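 MICs determined by broth microdilution following CLSI guidelines, with E. coli ATCC 25922 as quality-control strain in every run. Disk diffusion susceptibility was also performed per CLSI.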

Escherichia coli [2] = assay: Antibacterial activity against tetracycline trimethoprim sulfamethoxazole kanamycin-resistant Escherichia coli isolate C14-9 carrying qnrB19 gene; summary of the method: as §1
Escherichia coli [3] = assay: Antibacterial activity against Escherichia coli HB101; summary of the method: as §1
Escherichia coli [4] = assay: Antibacterial activity against ampicillin sulfamethoxazole streptomycin kanamycin-resistant Escherichia coli isolate V6-9 carrying qnrB19 gene; summary of the method: as §1
Escherichia coli [5] = assay: Antibacterial activity against tetracycline sulfamethoxazole streptomycin kanamycin-resistant Escherichia coli isolate M66-6 carrying qnrB19 gene; summary of the method: as §1
Escherichia coli [6] = assay: Antibacterial activity against ampicillin tetracycline trimethoprim sulfamethoxazole streptomycin-resistant Escherichia coli isolate Y6-7 carrying qnrB19 gene; summary of the method: as §1

**Q.** For `C[C@H]1COc2c(N3CCN(C)CC3)c(F)cc3c(=O)c(C(=O)O)cn1c23.C[C@H]1COc2c(N3CCN(C)CC3)c(F)cc3c(=O)c(C(=O)O)cn1c23.O` [LEVOFLOXACIN], which MIC (Escherichia coli [1]) is on record?
**A.** 0.25 µg/mL

**Q.** And the MIC (Escherichia coli [2])?
**A.** 0.25 µg/mL

**Q.** And the MIC (Escherichia coli [3])?
**A.** 7.5 ng/mL

**Q.** What about the MIC (Escherichia coli [4]) of the same compound?
**A.** 0.25 µg/mL

**Q.** How did the MIC (Escherichia coli [1]) turn out when `CCn1cc(C(=O)O)c(=O)c2ccc(C)nc21` [NALIDIXIC ACID] was run?
**A.** 32 µg/mL (≈ 138 µM)

**Q.** What about the MIC (Escherichia coli [2]) of the same compound?
**A.** 32 µg/mL (≈ 138 µM)

**Q.** And the MIC (Escherichia coli [5])?
**A.** 16 µg/mL (≈ 68.9 µM)

**Q.** And the MIC (Escherichia coli [3])?
**A.** 4000 ng/mL (≈ 17.2 µM)

**Q.** And the MIC (Escherichia coli [6])?
**A.** 16 µg/mL (≈ 68.9 µM)

**Q.** What about the MIC (Escherichia coli [4]) of the same compound?
**A.** 32 µg/mL (≈ 138 µM)

**Q.** Which results are given for `CCn1cc(C(=O)O)c(=O)c2cc(F)c(N3CCNCC3)cc21` [NORFLOXACIN]?
**A.** MIC (Escherichia coli [1]): 0.25 µg/mL (≈ 0.783 µM); MIC (Escherichia coli [2]): 0.5 µg/mL (≈ 1.57 µM); MIC (Escherichia coli [5]): 0.25 µg/mL (≈ 0.783 µM); MIC (Escherichia coli [3]): 3 ng/mL (≈ 0.00939 µM); MIC (Escherichia coli [6]): 0.25 µg/mL (≈ 0.783 µM); MIC (Escherichia coli [4]): 0.5 µg/mL (≈ 1.57 µM)
